Experimental data collected from several papers.
Each line is one published result; the experiments were not run side by side.
Target: Serine/threonine-protein kinase TAO1 (TAOK1, Homo sapiens, UniProt Q7L7X3)
Sequence (Q7L7X3 1-1001, as in one of the studies): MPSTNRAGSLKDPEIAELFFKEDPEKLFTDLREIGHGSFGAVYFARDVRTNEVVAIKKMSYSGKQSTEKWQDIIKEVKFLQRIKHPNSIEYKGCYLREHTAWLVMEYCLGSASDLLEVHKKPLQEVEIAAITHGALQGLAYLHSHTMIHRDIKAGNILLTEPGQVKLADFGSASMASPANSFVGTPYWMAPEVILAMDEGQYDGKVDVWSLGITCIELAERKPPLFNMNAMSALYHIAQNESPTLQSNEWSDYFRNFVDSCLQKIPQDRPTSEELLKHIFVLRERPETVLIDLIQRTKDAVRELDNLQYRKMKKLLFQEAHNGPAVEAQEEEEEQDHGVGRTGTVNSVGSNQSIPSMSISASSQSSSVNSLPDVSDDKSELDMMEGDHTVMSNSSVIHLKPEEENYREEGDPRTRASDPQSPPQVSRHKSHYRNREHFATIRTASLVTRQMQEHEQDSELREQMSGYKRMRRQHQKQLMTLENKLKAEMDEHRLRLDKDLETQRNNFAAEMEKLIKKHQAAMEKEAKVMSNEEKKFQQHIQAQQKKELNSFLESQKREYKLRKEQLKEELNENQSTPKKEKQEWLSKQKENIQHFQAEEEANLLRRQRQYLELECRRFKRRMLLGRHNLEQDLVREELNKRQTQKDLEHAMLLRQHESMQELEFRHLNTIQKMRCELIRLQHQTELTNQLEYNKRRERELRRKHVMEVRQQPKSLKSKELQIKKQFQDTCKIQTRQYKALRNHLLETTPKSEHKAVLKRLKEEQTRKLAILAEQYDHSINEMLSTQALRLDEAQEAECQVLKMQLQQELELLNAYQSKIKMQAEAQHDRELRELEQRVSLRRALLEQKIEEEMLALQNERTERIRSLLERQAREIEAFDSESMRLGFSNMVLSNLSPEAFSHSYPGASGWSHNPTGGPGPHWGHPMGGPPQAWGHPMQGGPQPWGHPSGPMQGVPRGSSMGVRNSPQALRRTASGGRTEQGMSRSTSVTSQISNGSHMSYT

O=C1Nc2ccc(Cl)cc2C1=Cc1cc(Cl)c(O)c(Cl)c1
remaining signal (cell-free assay; 0.5 µM): 71.6%

COc1cc(-c2cn(C3CCc4ccccc4N(CC(F)(F)F)C3=O)nn2)ccc1-n1ccc(C)n1 (stereo not drawn)
remaining binding (cell-free assay; competition with immobilised ligand; 1 µM): 92%

O=C(Nc1cnn(-c2csc(C(=O)NC3COC3)c2)c1)Nc1c(F)cccc1Cl
remaining activity (enzyme activity; inhibitor; 5 µM): 90.6%

COc1cc(Nc2cnc(C#N)c(O[C@H](C)CN(C)C)n2)ncc1-c1cnn(C)c1
remaining activity (enzyme activity; inhibitor; radiometric; 10 µM): 75%

Oc1cccc(-c2nc(N3CCOCC3)c3oc4ncccc4c3n2)c1
remaining activity (enzyme activity; inhibitor; 10 µM): 84%

CCN(CC)CCNC(=O)c1c(C)[nH]c(/C=C2\C(=O)Nc3ccc(F)cc32)c1C
remaining signal (cell-free assay; 0.5 µM): 71.5%

Cn1c(=O)n(-c2ccc(C(C)(C)C#N)cc2)c2c3cc(-c4cnc5ccccc5c4)ccc3ncc21
remaining activity (enzyme activity; inhibitor; 10 µM): 81%

N#CCCc1ccc2c(c1)-c1[nH]c3ccc([N+](=O)[O-])cc3c1CC(=O)N2
remaining signal (cell-free assay; 0.5 µM): 73.1%

CO[C@@H](C)c1c(Nc2ccc([C@H](N(C)C(=O)C3CCS(=O)(=O)CC3)C(F)(F)F)cc2)cnc2cc(Cl)nn12
remaining binding (cell-free assay; competition with immobilised ligand; 1 µM): 100%

Cc1ccc(C(=O)Nc2ccc(CN3CCN(C)CC3)c(C(F)(F)F)c2)cc1C#Cc1cnc2cccnn12
remaining activity (enzyme activity; inhibitor; 23.5 nM): 67%

Cc1cc(C)c(-n2ccn3nc(-c4cccnc4)cc23)cc1NC(=O)c1cc(C#N)cc(S(F)(F)(F)(F)F)c1
remaining binding (cell-free assay; competition with immobilised ligand; 0.1 µM): 45.2%

CCCOc1ccc(OC)c(F)c1C(=O)c1ccc(C(=O)N[C@@H]2CNC[C@H]2NC(=O)c2ccc3[nH]ncc3c2)cc1
remaining activity (enzyme activity; inhibitor; 10 µM): 74%

CNC(=O)Nc1ccc2c(c1)CC[C@@]21OC(=O)N(CC(=O)N(Cc2ccc(F)cc2)[C@@H](C)C(F)(F)F)C1=O
remaining binding (cell-free assay; competition with immobilised ligand; 1 µM): 94%

Cc1ccc(NC(=O)c2ccc(C)c(C(F)(F)F)c2)cc1C#Cc1nn(C2CCC(O)CC2)c2ncnc(N)c12 (stereo not drawn)
remaining signal (cell-free assay; 10 µM): 18%

FC(F)(F)Oc1cccc(-c2cnc3ccc(-c4ccncc4)nn23)c1
activity vs control (enzyme activity; inhibitor; radiometric; 5 µM): 87%

Cc1cnc(NC2CCOCC2)nc1-n1cnc(C(=O)NC(CN)c2cc(F)cc(Cl)c2)c1 (stereo not drawn)
remaining activity (enzyme activity; inhibitor; radiometric; 1 µM): 67%

Nc1nc(Nc2ccc(S(N)(=O)=O)cc2)sc1C(=O)c1ccccc1[N+](=O)[O-]
inhibition (enzyme activity; inhibitor; 0.1 µM): 60 to 66%

CS(=O)(=O)c1cc(C2(NC(=O)c3cncc4c3cnn4-c3ccc(F)cc3)CC2)ccn1
remaining binding (cell-free assay; competition with immobilised ligand; 1 µM): 94%

Cc1cc(NC(=O)c2cccc3cc(-c4cccc5[nH]nc(N)c45)ccc23)ccc1F
activity vs control (enzyme activity; inhibitor; 0.1 µM): 103%

CCN(CC)c1ccc(C2=NNC(=O)CC2C)cc1[N+](=O)[O-] (stereo not drawn)
remaining activity (enzyme activity; inhibitor; 10 µM): 115%

C[C@H](c1ccnc(Nc2nc3ccc(-c4cc(N(C)C)ncn4)cc3[nH]2)c1)N1CCN(C(=O)CC(F)(F)F)CC1
remaining binding (cell-free assay; competition with immobilised ligand; 0.1 µM): 100%
